In ChEMBL document CHEMBL4190246, “Phytochemical Studies on Two Australian Anigozanthos Plant Species” (J Nat Prod, 2017) one finds Activity data, which are given here for 13 compounds.

Activity calls are given as the source filed them. The rule behind the calls is not given here.

Common to all, as to type: functional, organism-based
For assay [1], the system named is Pseudomonas aeruginosa. In words: Antimicrobial activity against Pseudomonas aeruginosa ATCC 27853 at 32 ug/ml after 18 hrs. The gist of the method:
(§1)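 Single-concentration screen: samples from 10 mg/mL DMSO stocks, duplicate wells; overnight culture in cation-adjusted Mueller Hinton broth at 37 °C, added to 5 × 10^5 CFU/mL, final compound 32 μg/mL; 37 °C, 18 h. Growth read as absorbance at 600 nm; percent inhibition against media-only and untreated-cell controls on the same plate, significance by Z-score.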

Assay [2] has as its system Cryptococcus neoformans. In words: Antimicrobial activity against Cryptococcus neoformans ATCC 208821 at 32 ug/ml after 24 hrs by resazurin dye based assay. The gist of the method: (§2)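 Fungi grown 3 days on yeast extract–peptone dextrose agar at 30 °C, then diluted in yeast nitrogen base broth to 2.5 × 10^5 CFU/mL. Samples from 10 mg/mL DMSO stocks, duplicate wells, final 32 μg/mL; 35 °C, 24 h. Resazurin added (0.001% final), 2 h more at 35 °C, absorbance at 530 nm. Percent inhibition against on-plate controls; Z-scores.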

Assay [3] has as its system Escherichia coli. In words: Antimicrobial activity against Escherichia coli ATCC 25922 at 32 ug/ml after 18 hrs. The gist of the method:
as §1

The test system of assay [4] is Staphylococcus aureus. In words: Antimicrobial activity against methicillin-resistant Staphylococcus aureus ATCC 43300 at 32 ug/ml after 18 hrs. The gist of the method:
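Single-concentration screen (COADD): samples dissolved in DMSO at 10 mg/mL stock, plated in duplicate; overnight culture in cation-adjusted Mueller Hinton broth at 37 °C added to 5 × 10^5 CFU/mL, final 32 μg/mL. Incubated 37 °C. Read-out absorbance 600 nm; percent growth inhibition versus media-only and untreated-cell controls on the same plate; significance by Z-score from sample wells.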

Assay [5] has as its system Acinetobacter baumannii. In words: Antimicrobial activity against Acinetobacter baumannii ATCC 19606 at 32 ug/ml after 18 hrs. The note with it: ATCC 19606 = CIP 70.34 = JCM 6841. The gist of the method: as §1
In assay [6] the test system is Candida albicans. In words: Antimicrobial activity against Candida albicans ATCC 90028 at 32 ug/ml after 24 hrs by resazurin dye based assay. The gist of the method: as §2
Assay [7] has as its system Klebsiella pneumoniae. In words: Antimicrobial activity against Klebsiella pneumoniae ATCC 700603 at 32 ug/ml after 18 hrs. The gist of the method:
as §1

Assay [8] deals with Acinetobacter baumannii. In words: Antimicrobial activity against Acinetobacter baumannii ATCC 19606 at 94.9 uM after 18 hrs. The note with it: ATCC 19606 = CIP 70.34 = JCM 6841. The method, boiled down:
as §1

The subject of assay [9] is Acinetobacter baumannii. In words: Antimicrobial activity against Acinetobacter baumannii ATCC 19606 at 53.9 uM after 18 hrs. Particulars: ATCC 19606 = CIP 70.34 = JCM 6841. The method, boiled down: as §1
Assay [10] has as its system Acinetobacter baumannii. In words: Antimicrobial activity against Acinetobacter baumannii ATCC 19606 at 52.4 uM after 18 hrs. The note with it: ATCC 19606 = CIP 70.34 = JCM 6841. The gist of the method: as §1

With `O=C(/C=C/c1ccc(O)cc1)OC[C@H]1O[C@@H](Oc2c(-c3ccc(O)cc3)oc3cc(O)cc(O)c3c2=O)[C@H](O)[C@@H](O)[C@@H]1O`, the outcome in assay [1], in assay [2], in assay [3], in [4], in assay [5] and in assay [6] was inactive. Besides, in [7], the outcome was inactive.
In the case of `O=c1cc(-c2ccc(O)c(O)c2)oc2cc(O[C@@H]3O[C@H](CO)[C@@H](O)[C@H](O)[C@H]3O)cc(O)c12`, the result in assay [1], in [2], in assay [3], in assay [4], in assay [5] and in [6] was inactive. For the same compound, in assay [7], the outcome was inactive.
In the case of `O=C(/C=C/c1ccc(O)cc1)O[C@H]1[C@H](O)[C@@H](O)[C@H](Oc2cc(O)c(O)c(C(=O)/C=C/c3ccc(O)cc3)c2)O[C@@H]1CO`, the outcome in [1], in assay [2], in [3], in assay [4], in assay [5] and in assay [6] was inactive. Also, the result in [7] was inactive.
As to `O=C1c2c(O)cc(O)cc2O[C@H](c2ccc(O)c(O)c2)[C@H]1O`, the outcome in assay [1], in [2], in assay [3], in assay [4], in assay [5] and in [6] was inactive. In addition, the outcome in assay [7] was inactive.
On to `O=C(O)[C@H]1O[C@@H](Oc2cc(O)c3c(=O)cc(-c4ccc(O)cc4)oc3c2)[C@H](O)[C@@H](O)[C@@H]1O`, for which the outcome in assay [1], in assay [2], in [3], in assay [4], in assay [5] and in assay [6] was inactive. Further, in assay [7], the result was inactive.
For the compound `O=C(/C=C/c1ccc(O)cc1)OC[C@H]1O[C@@H](Oc2cc3c(O)cc(O)cc3[o+]c2-c2ccc(O)c(O)c2)[C@H](O)[C@@H](O)[C@@H]1O`, the outcome in assay [1], in assay [2], in assay [3], in assay [4], in assay [5] and in [6] was inactive. Further, in assay [7], the outcome was inactive.
On to `NC(CCCC(OC(=O)/C=C/c1ccc(O)cc1)C(=O)O)C(=O)O` (stereo unspecified), for which the outcome in assay [1], in [2], in assay [3], in [4], in assay [6] and in [7] was inactive. Also, in [8], the outcome was Active.
On to `C[C@@H]1O[C@@H](OC[C@H]2O[C@@H](Oc3c(-c4ccc(O)cc4)oc4cc(O)cc(O)c4c3=O)[C@H](O)[C@@H](O)[C@@H]2O)[C@H](O)[C@H](O)[C@H]1O`, for which the result in assay [1], in assay [2], in assay [3], in assay [4], in assay [6] and in assay [7] was inactive. For the same compound, the outcome in assay [9] was Active.
In the case of `C[C@@H]1O[C@@H](OC[C@H]2O[C@@H](Oc3c(-c4ccc(O)c(O)c4)oc4cc(O)cc(O)c4c3=O)[C@H](O)[C@@H](O)[C@@H]2O)[C@H](O)[C@H](O)[C@H]1O`, the outcome in [1], in assay [2], in assay [3], in [4], in assay [5] and in [6] was inactive. For the same compound, in [7], the result was inactive.
In the case of `O=C(/C=C/c1ccc(O)cc1)OC[C@H]1O[C@@H](Oc2c(-c3ccc(O)c(O)c3)oc3cc(O)cc(O)c3c2=O)[C@H](O)[C@@H](O)[C@@H]1O`, the outcome in [1], in assay [2], in [3], in assay [4], in assay [5] and in assay [6] was inactive. Further, the result in assay [7] was inactive.
On to `O=c1c(O[C@@H]2O[C@H](CO)[C@@H](O)[C@H](O)[C@H]2O)c(-c2ccc(O)c(O)c2)oc2cc(O)cc(O)c12`, for which the result in assay [1], in assay [2], in [3], in [4], in assay [5] and in [6] was inactive. Besides, in assay [7], the result was inactive.
Regarding `O=c1c(O)c(-c2ccc(O)cc2)oc2cc(O)cc(O)c12`, the outcome in assay [1], in assay [2], in assay [3], in assay [4], in [5] and in [6] was inactive. Further, the result in assay [7] was inactive.
For the compound `C[C@@H]1O[C@@H](OC[C@H]2O[C@@H](Oc3cc4c(O)cc(O)cc4[o+]c3-c3ccc(O)c(O)c3)[C@H](O)[C@@H](O)[C@@H]2O)[C@H](O)[C@H](O)[C@H]1O`, the result in [1], in assay [2], in assay [3], in [4], in assay [6] and in assay [7] was inactive. Besides, the result in assay [10] was Active.
